High-throughput results from PubChem.
TNAP act hi DEA – TNAP (human) activation, high acceptor | P05186 | purified TNAP, CDP-star luminescence, 1 M DEA, 30 min; active compounds read high; 0 = EDTA background, 1 = DMSO-only activity | activation factor at 20 µM | 200,000 tested, under 10 active | AID 1136;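 active means activation factor at least 2 at 20 µM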
Target sequence (P05186 whole entry, looked up): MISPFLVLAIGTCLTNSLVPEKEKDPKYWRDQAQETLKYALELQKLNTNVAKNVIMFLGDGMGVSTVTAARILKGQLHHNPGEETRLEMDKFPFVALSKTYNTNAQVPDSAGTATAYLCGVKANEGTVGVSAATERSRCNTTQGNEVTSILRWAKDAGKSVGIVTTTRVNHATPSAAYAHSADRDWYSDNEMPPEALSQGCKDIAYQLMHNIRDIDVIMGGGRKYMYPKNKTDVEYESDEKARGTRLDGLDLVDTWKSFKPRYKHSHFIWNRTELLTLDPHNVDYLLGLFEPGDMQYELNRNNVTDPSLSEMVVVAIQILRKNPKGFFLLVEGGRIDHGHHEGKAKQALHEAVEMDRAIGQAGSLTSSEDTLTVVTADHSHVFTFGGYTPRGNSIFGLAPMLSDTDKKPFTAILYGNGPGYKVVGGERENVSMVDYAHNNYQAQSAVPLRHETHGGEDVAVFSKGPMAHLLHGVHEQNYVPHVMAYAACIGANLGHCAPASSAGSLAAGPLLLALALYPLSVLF
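Test system – human TNAP · Doses – 20 µM single point · Incubation – 30 min, room temperature · Signal – luminescent substrate turnover signal · Read-out basis – activation factor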
HCT116 PTEN-null – growth suppressors of cells with PTEN tumor suppressor deletion; actives 1.2% (n = 140,000); viability, % at 10 µM; HCT116 PTEN-null viability, CellTiter-Glo, 60 h; active compounds read low;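 active means viability at or below a set limit, 4 SD under the median of all tested compounds, cut at about 3.7% in these data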;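 further: PTEN knockout HCT116 line with beta catenin targeted HCT116 as companion control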
TNAP inh noacc – TNAP (human) inhibition, acceptor-free conditions | P05186 | purified TNAP, CDP-star luminescence, 30 min | inhibition, % at 20 µM | actives 0.26% (n = 200,000) | AID 1012;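 active means tissue-nonspecific alkaline phosphatase inhibition above about 50% at 20 µM in the single-dose screen, limit read from the data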;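 further: 0% = DMSO negative control and 100% = EDTA positive control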
TNAP inh hi DEA – blocks human TNAP under high phosphate acceptor concentration; actives 0.03% (n = 200,000); AID 1135; P05186; inhibition, % at 20 µM; purified TNAP, CDP-star luminescence, 1 M DEA;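 active means over 50% inhibition of tissue-nonspecific alkaline phosphatase at 20 µM in the single-dose screen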;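 further: plate controls were DMSO wells for no effect and EDTA-quenched wells as full inhibition for full effect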
L major viab – reduces viability of Leishmania major promastigotes | resazurin fluorescence viability | inhibition, % at 10 µM | actives 9% (n = 200,000) | AID 1063; in the data active means inhibition above about 50%;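 further: promastigotes grown with compound for 44 hours at 28 °C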
bCat KO growth – beta-catenin-lacking colon tumor cell growth suppression; viability, % at 10 µM; HCT116 beta-catenin knockout viability, CellTiter-Glo, 60 h; active compounds read low; actives 1.5% (n = 140,000);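 active means viability at or under a set limit, the compound median less 4 SD, cut at about 6% in these data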;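 further: 0% = Hyamine 1622 control at 20 µM and 100% = untreated cell control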
* marks the source's active call; other numbers are inactive results. In the library only some 9.6% were active in any assay of this set; here they are far more common.

How did O=C(COc1ccc(S(=O)(=O)NC2CCCCC2)cc1Cl)N1CCN(c2ccccc2)CC1 do in these assays?
TNAP act hi DEA: 1; HCT116 PTEN-null: 76; TNAP inh noacc: -7; TNAP inh hi DEA: 0; L major viab: 98*; bCat KO growth: 84

What do the screens show for `CCCCn1nc2cc(C(=O)NCC34CC5CC(CC(C5)C3)C4)ccc2c1OC`?
TNAP act hi DEA: 1; HCT116 PTEN-null: 82; TNAP inh noacc: -10; TNAP inh hi DEA: -5; L major viab: 59*; bCat KO growth: 80

What do the screens show for `CCc1ccc2c(c1)/C(=C/C(=O)c1cccs1)C(=O)N2`?
TNAP act hi DEA: 1; HCT116 PTEN-null: 0.8*; TNAP inh noacc: -3; TNAP inh hi DEA: -2; L major viab: 101*; bCat KO growth: 0.8*

Results for C=CCN1C2CCCC1CC(NC(=S)Nc1ccc(Cl)cc1)C2 (centres undefined) ?
TNAP act hi DEA: 1.1; TNAP inh noacc: -12; TNAP inh hi DEA: -6; L major viab: 96*

How did COc1ccc(-c2[nH]c(-c3ccc(SC)cc3)nc2SCC(=O)Nc2nccs2)cc1 do in these assays?
TNAP act hi DEA: 1; HCT116 PTEN-null: 73; TNAP inh noacc: 11; TNAP inh hi DEA: -5; L major viab: 96*; bCat KO growth: 68

Results for COc1ccccc1-c1cc(-c2ccccc2)nc(SC(C(N)=O)c2ccccc2)c1C#N (centres undefined) ?
TNAP act hi DEA: 1; HCT116 PTEN-null: 3.5*; TNAP inh noacc: -7; TNAP inh hi DEA: -3; L major viab: 3; bCat KO growth: 54

What do the screens show for `O=C(NC1CCCCC1)C(c1cccs1)N(Cc1cccs1)C(=O)c1cccs1` (centres undefined)?
TNAP act hi DEA: 1; HCT116 PTEN-null: 81; TNAP inh noacc: -8; TNAP inh hi DEA: 2; L major viab: 99*; bCat KO growth: 79

What do the screens show for `O=S1(=O)CCC(NC(=S)N2CCCCC2)C1` (centres undefined)?
TNAP act hi DEA: 1; HCT116 PTEN-null: 97; TNAP inh noacc: -16; TNAP inh hi DEA: -1; L major viab: -4; bCat KO growth: 93

Results for Cc1c(Nc2nc3ccccc3nc2N2CCN(c3ccccc3)CC2)c(=O)n(-c2ccccc2)n1C ?
TNAP act hi DEA: 1; HCT116 PTEN-null: 69; TNAP inh noacc: -8; TNAP inh hi DEA: -5; L major viab: 53*; bCat KO growth: 78

Results for Cc1cccc(N2C(=O)C3C4CC(=O)C(c5ccccc54)C3C2=O)c1C (centres undefined) ?
TNAP act hi DEA: 1; TNAP inh noacc: 13; TNAP inh hi DEA: 4; L major viab: -4

Results for CCOC(=O)c1c(NC(=O)/C=C/C(=O)O)sc(C)c1-c1ccc(C(C)(C)C)cc1 ?
TNAP act hi DEA: 1; TNAP inh noacc: -13; TNAP inh hi DEA: -4; L major viab: 100*

Results for Cc1cccc(CN2CCN(C(=S)Nc3ccccc3)CC2)c1 ?
TNAP act hi DEA: 1.1; TNAP inh noacc: -5; TNAP inh hi DEA: -5; L major viab: -5

How did CC(C)c1ccc(C2C3=C(CC(C)(C)CC3=O)NC3=C2C(=O)c2ccccc23)cc1 (centres undefined) do in these assays?
TNAP act hi DEA: 1; HCT116 PTEN-null: 13; TNAP inh noacc: 2; TNAP inh hi DEA: 4; L major viab: 89*; bCat KO growth: 22

What do the screens show for `CCOC(=O)c1ccc(NC(=S)N(CCCN2CCN(C)CC2)Cc2cccs2)cc1`?
TNAP act hi DEA: 1; TNAP inh noacc: -12; TNAP inh hi DEA: -2; L major viab: 40

Results for Cc1c(N(C(=O)CNC(=O)c2ccccc2)C2(C(=O)NC3CCCCC3)CCCCC2)c(=O)n(-c2ccccc2)n1C ?
TNAP act hi DEA: 1; TNAP inh noacc: -10; TNAP inh hi DEA: -2; L major viab: -6

What do the screens show for `O=C1C(=O)N(CCN2CCOCC2)C(c2cccnc2)/C1=C(/O)c1ccc(Cl)cc1` (centres undefined)?
TNAP act hi DEA: 1; TNAP inh noacc: -10; TNAP inh hi DEA: -4; L major viab: -6

What do the screens show for `O=C(Nc1cccc(-c2nc3ccccc3[nH]2)c1)c1cccc(NC(=O)c2ccco2)c1`?
TNAP act hi DEA: 1.1; HCT116 PTEN-null: 55; TNAP inh noacc: -8; TNAP inh hi DEA: -6; L major viab: 82*; bCat KO growth: 10

What do the screens show for `COCCN(C(=S)Nc1cc(C)cc(C)c1)C(C)c1ccco1` (centres undefined)?
TNAP act hi DEA: 1; TNAP inh noacc: -12; TNAP inh hi DEA: -2; L major viab: 11

Results for CC(=O)N1CCC(=NNc2ncc(C(F)(F)F)cc2Cl)CC1 ?
TNAP act hi DEA: 1; TNAP inh noacc: -8; TNAP inh hi DEA: -4; L major viab: -19

Results for Cc1ccccc1OCC(O)CN1CCCCC1 (centres undefined) ?
TNAP act hi DEA: 1.1; TNAP inh noacc: -7; TNAP inh hi DEA: -8; L major viab: 13

Results for COc1ccc2[nH]c(=O)c(CN(Cc3nnnn3Cc3ccco3)C3CCCCC3)cc2c1 ?
TNAP act hi DEA: 1; HCT116 PTEN-null: 67; TNAP inh noacc: -3; TNAP inh hi DEA: -4; L major viab: 28; bCat KO growth: 76

What do the screens show for `Cn1c(=O)c2c(nc(SCC(=O)N3c4ccccc4CCc4ccccc43)n2C)n(C)c1=O`?
TNAP act hi DEA: 1.1; HCT116 PTEN-null: 89; TNAP inh noacc: -7; TNAP inh hi DEA: -5; L major viab: 52*; bCat KO growth: 93

Results for Cc1[nH][nH]c(=O)c1C(c1ccc(-c2cccc(C(=O)O)c2)o1)c1c(C)[nH][nH]c1=O ?
TNAP act hi DEA: 0.9; TNAP inh noacc: 37; TNAP inh hi DEA: 8; L major viab: -11

How did COc1ccc(C(=O)N/C(=C\c2ccc3c(c2)OCO3)C(=O)NCCc2nc3ccccc3[nH]2)cc1 do in these assays?
TNAP act hi DEA: 1; HCT116 PTEN-null: 92; TNAP inh noacc: -2; TNAP inh hi DEA: -3; L major viab: -4; bCat KO growth: 96

How did CC(NS(=O)(=O)c1ccc(Cl)cc1)C(=O)NCCC1=CCCCC1 (centres undefined) do in these assays?
TNAP act hi DEA: 1; TNAP inh noacc: -9; TNAP inh hi DEA: -4; L major viab: 6

What do the screens show for `COc1cccc(/C=N/NC(=O)c2[nH]c(C)c(C(=O)N/N=C/c3cccc(OC)c3O)c2C)c1O`?
TNAP act hi DEA: 1; HCT116 PTEN-null: 11; TNAP inh noacc: -186; TNAP inh hi DEA: 3; L major viab: 91*; bCat KO growth: 12

What do the screens show for `O=C(CNc1ccc(F)cc1)c1ccccc1`?
TNAP act hi DEA: 1; TNAP inh noacc: -5; TNAP inh hi DEA: -3; L major viab: 83*

How did Cc1ccc(Cn2c(SCC(=O)NCC3CCCO3)nc3c2c(=O)n(C)c(=O)n3C)cc1 (centres undefined) do in these assays?
TNAP act hi DEA: 1; TNAP inh noacc: 2; TNAP inh hi DEA: 0; L major viab: 6
